Measured values of several laboratories.
Target: Glycogen synthase kinase-3 beta (GSK3B, Homo sapiens, UniProt P49841)
Method: competition with immobilised ligand

| SMILES | assay | conditions | remaining binding [%] |
| --- | --- | --- | --- |
| CC(C)CC(=O)N1CCc2nc(-c3ccc(Br)cc3)nc(N(C)Cc3ccccc3)c2C1 | cell-free assay | 0.1 µM | 100 |
| FC(F)(F)Oc1cccc(-c2cnc3ccc(-c4ccncc4)nn23)c1 | cell-free assay | 5 µM | 78 |
| CN([C@@H]1CCc2c(CC(=O)O)c3ccccc3n2C1)S(=O)(=O)c1ccc(F)cc1 | cell-free assay | 1 µM | 93 |
| C[C@@H](c1ccc(-n2cnc3c(N)ncnc32)cc1)N1CCc2nn(C)c(Cc3ccccc3)c2C1=O | binding | 0.1 µM | 58 |
| F[C@@H]1CCN(c2nccc(-c3cnn4ncccc34)n2)C1 | binding | 1 µM | 75 |
| Nc1ncc2c(n1)-c1c([nH]c3ccc(C#CC4CC4)cc13)CCCC2 | binding | 1 µM | 98 |
| COc1cnc(Nc2cccc(S(N)(=O)=O)c2)nc1N1CCN(c2ccccc2)C(=O)C1 | binding | 1 µM | 91 |
| O=C(NCC1CCOCC1)c1n[nH]cc1NC(=O)c1c(F)cccc1F | binding | 1 µM | 0.2 |
| C=CC(=O)N1CCC(C(=O)NCC(=O)N2CCN(c3nc(-c4cnc(N)nc4C(F)F)nc(N4CCOCC4)n3)CC2)CC1 | binding | 1 µM | 74 |
| O=C(NCCCN1CCOCC1)c1ccc(Nc2nccc(-c3cc4ccccc4s3)n2)cc1 | binding | 1 µM | 73 |
| C[C@@H]1CN(c2ccc3ncc(-c4ccc5[nH]nc(C6CC6)c5c4)n3n2)C[C@H](C)O1 | binding | 50 nM | 76 |
| COc1cc(-c2cn(C3CCc4ccccc4N(CC(F)(F)F)C3=O)nn2)ccc1-n1ccc(C)n1 (stereo not shown) | cell-free assay | 1 µM | 85 |
| O=C(c1ccc(Nc2nccc(-c3cc4ccccc4s3)n2)cc1)N1CCC(N2CCCC2)CC1 | binding | 1 µM | 95 |
| N#Cc1ccc(Nc2ccc3[nH]c(=O)[nH]c3c2)c(Cl)c1 | cell-free assay | 1 µM | 96 |
| O=C(NCCCN1CCOCC1)c1ccc(Nc2ncc(Cl)c(-c3ccc(Cl)s3)n2)cc1 | binding | 1 µM | 95 |
| CN(C)C(=O)Cn1cc(-c2nc(C3(c4ccc(-c5cnc(N)nc5)cc4)CC3)no2)cn1 | cell-free assay | 1 µM | 81 |
| COc1cnc(Nc2cccc(S(N)(=O)=O)c2)nc1N1CCN(c2ccccc2)CC1 | binding | 1 µM | 97 |
| CN(CCCC(F)(F)F)c1nccc(-c2cnn3ncccc23)n1 | binding | 1 µM | 87 |
| Cc1cc(NC(=O)c2cccc(S(F)(F)(F)(F)F)c2)cc(-n2ccn3nc(-c4cccnc4)cc23)c1 | cell-free assay | 1 µM | 85.4 |
